Test: Toxicity liver stage against HepG2, at 10uM
Type: cell-based
Design: test concentration 10 uM, cell line HepG2-A16-CD81EGFP
Conditions: human, HepG2-A16-CD81EGFP cells; read-out: INHIBITION
Procedure, shortened: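 Uninfected HepG2-A16-CD81EGFP cells, 3 × 10^3 per well, 1536-well, plated on prespotted compound at 10 μM final, parasite-free screening media added to match infected plates; puromycin 10 μM positive, DMSO 0.5% negative; run in parallel with 48 h PbLuc assay at 37 °C, 5% CO2; viability by CellTiter-Glo luminescence, normalized to controls.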

Row | SMILES | cytotoxicity at 10 µM
1 | COCC1c2nnn(CC3CC3)c2CCN1C(=O)c1cnccn1 (stereo not drawn) | -140%
2 | O=c1c2ccccc2nc2n1C(CSc1ccc(Cl)cc1Cl)CN2 (stereo not drawn) | 6.01%
3 | Cc1sc(CNS(N)(=O)=O)nc1-c1ccc(Cl)cc1 | -7.45%
4 | CCOc1ccccc1NC(=O)N(CCO)Cc1ccsc1 | 0.633%
5 | COc1ccc(CN2Cc3cnn(C)c3C(COCC3CC3)C2)cc1 (stereo not drawn) | 14.5%
6 | CN1CCC(Cc2noc(CCc3nc4ccccc4nc3O)n2)CC1 | 7.23%
7 | COCc1ccccc1C(=O)NCC(O)c1ccc(Cl)s1 (stereo not drawn) | -6.63%
8 | COCCCN(C)c1cc(C(F)(F)F)nc(-c2cccnc2)n1 | -4.83%
9 | O=C1NCCCC[C@@H]1NC(=O)C1(N2CCCCC2)Cc2ccccc2C1 | -4.3%
10 | CN(C)CC1CSCCCN1C(=O)c1ccc(=O)[nH]c1 (stereo not drawn) | 2.76%
11 | FC(F)(F)c1cc(C2CCCN(c3cnccn3)C2)n2ccnc2n1 (stereo not drawn) | 6.39%
12 | CC(C)COCCC(=O)NCc1cn2cc(Br)ccc2n1 | 4.26%
13 | CCc1nc(CN2CCCN(C(=O)C(CC)OC)CC2)cs1 (stereo not drawn) | -15.8%
14 | CCc1noc(CN(CC)C(=O)CC2C(=O)NCCN2CC=C(C)C)n1 (stereo not drawn) | 2.24%
15 | O=S(=O)(c1cc(F)ccc1F)N1CCCC1c1ccncc1 (stereo not drawn) | 14.3%
16 | C[S+]([O-])c1nncn1CC(=O)c1cccc(Cl)c1 (stereo not drawn) | -1.02%
17 | O=C(NCc1nncn1-c1ccccc1)C1CC1 | -13.1%
18 | Cc1cc(C)cc(CN2CCN(C(=O)C3CCC3)[C@@H]3CS(=O)(=O)C[C@@H]32)c1 | -1.38%
19 | CC(=O)N1CCCc2cc(NC(=O)NCCc3cnn(C)c3)ccc21 | -5.42%
20 | CC(C)c1nnc2n1CCN(CC(=O)Nc1nncs1)C2 | -4.02%
21 | CC(C)n1ccc2c(NC(=O)c3n[nH]c4c3CCC4)cccc21 | 7.64%

Row | SMILES | cytotoxicity at 10 µM
22 | CN(C)[C@@H]1CN(C(=O)CCc2ccccc2)[C@@H]2CCCO[C@H]12 | -3.02%
23 | Cc1n[nH]/c(=N\C(=O)c2c3c(nc4onc(C)c24)CCC3)s1 | -1.88%
24 | O=C1CC[C@H]2[C@H](CCN2C(=O)C2CCCO2)N1Cc1cccnc1 (stereo partly drawn) | -8.6%
25 | CC(=O)c1cn(CCC(=O)Nc2c3c(nn2C)CSC3)c2ccccc12 | -1.93%
26 | Cc1cc2cccc(NC(=O)N3CCC(N(C)C)C3)c2o1 (stereo not drawn) | 1.97%
27 | CC1CCCN(C(=O)CCc2cccnc2)C1 (stereo not drawn) | -3.4%
28 | Cc1ccccc1OCCCC(=O)N1CCCC(n2cncn2)C1 (stereo not drawn) | -4.36%
29 | N#Cc1ccc(CNCCn2cccn2)c(F)c1 | -4.22%
30 | COc1ccnc(CNc2nc(C)nc3ccsc23)c1 | 40.5%
31 | Cc1nccn1C1CCCN(C(=O)c2ccc3c(c2)OCCCO3)C1 (stereo not drawn) | -12.9%
32 | COCCOCCNC(=O)N1CCc2c(F)ccc(F)c2C1 | -2.23%
33 | CCc1nc(NS(=O)(=O)c2cc(C)c(F)cc2Cl)no1 | 15.8%
34 | Cc1cccc(NC(=O)c2sccc2C)n1 | -1.45%
35 | Cn1nc(C2CCN(C(=O)CN3CCCCC3)CC2)c2cccnc21 | -30.1%
36 | c1ccc(CN2CCC3(CC2)CCN(c2ccccn2)C3)nc1 | -128%
37 | CCC(SC)C(=O)N1CCC(n2cccn2)CC1 (stereo not drawn) | -45.8%
38 | COCc1nc(CN2CC(Cc3ccccc3)CC2=O)no1 (stereo not drawn) | -12.8%
39 | c1cncc(OCc2nc(C3CC3)nn2-c2ccc3c(c2)OCCO3)c1 | 2.4%
40 | CCC(CO)N(Cc1cccnc1)C(=O)c1ccncc1F (stereo not drawn) | 2.59%
41 | Cc1cc(C)n(-c2ccc(C(C)NS(N)(=O)=O)cc2)n1 (stereo not drawn) | -7.76%
42 | CCOc1ccc(CNCCCn2ccnc2)cc1OC | -4.78%

Row | SMILES | cytotoxicity at 10 µM
43 | COc1cccc(CC2CCCN2CCCO)c1 (stereo not drawn) | -37.5%
44 | CCCNC(=O)c1cc2c(s1)CCN2c1ncccn1 | -105%
45 | CN1CCOCC2(CCCN(C(=O)Cc3ccncc3)C2)C1 (stereo not drawn) | -84.6%
46 | CCN(CC)S(=O)(=O)NC(=O)c1cc(C)n(-c2ccccc2)n1 | -9.68%
47 | CC1CCc2nc(NS(=O)(=O)c3cnn(C)c3)sc2C1 (stereo not drawn) | -0.842%
48 | COCc1ncc(CN2CC[C@@](C)(O)[C@@H](Cc3ccccc3)C2)cn1 | 12.1%
49 | CN(CC(=O)Nc1cccc(F)c1)Cc1nc(N)nc(N(C)C)n1 | -6.13%
50 | CN(Cc1nc(CC2CC2)no1)CC1COc2ccccc2O1 (stereo not drawn) | -3.89%
51 | CO[C@@H]1CO[C@@]2(CCCN(Cc3nc(C)cs3)C2)C1 | -138%
52 | COCC1CN(Cc2ccoc2)Cc2nnn(C)c21 (stereo not drawn) | -3.73%
53 | CNc1cc(C)nc(N2CCN(Cc3ccccc3)CC(O)C2)n1 (stereo not drawn) | -4.21%
54 | COCC1COCCC12CCN(C(=O)CCOc1ccccc1)CC2 (stereo not drawn) | -18.7%
55 | CSc1nc(N)cc(N2C[C@H]3CC[C@@H](C2)N(CC2CC2)C3=O)n1 | 0.291%
56 | NC(=O)c1ccc(NC(=O)c2ccncc2F)cn1 | 6.48%
57 | N#Cc1cc(NS(=O)(=O)c2cc(C(=O)O)cc(Cl)c2Cl)ccc1F | -1.37%
58 | CN(C)CCN1CCC2(CCN(C(=O)c3ccncc3)CC2)C1=O | 0.0515%
59 | CC(NCCNS(=O)(=O)c1cccc(Cl)c1)C1CCOCC1 (stereo not drawn) | -1.6%
60 | COc1ccc(NC(=O)CSc2nc(C)cc(C)n2)cn1 | -0.384%
61 | O=C(c1ccncc1)N1CCc2ncnc(C3CCOC3)c2CC1 (stereo not drawn) | -73.2%
62 | O=C1COC2(COCCN(c3cnccn3)C2)CN1c1cccc(F)c1 (stereo not drawn) | -104%
63 | CC(=O)NCc1ccc(S(=O)(=O)NC(=O)c2ccc3c(c2)CCO3)s1 | 16.1%

Row | SMILES | cytotoxicity at 10 µM
64 | CC(C)N1CCCn2c(nc(CNC(=O)c3nccn3C)cc2=O)C1 | 2.84%
65 | CCc1c(C(=O)N2CCNC(=O)C2)cnn1C(C)(C)C | -20.3%
66 | c1ccc(-n2ccc(CN3CCCC3Cn3cncn3)n2)cc1 (stereo not drawn) | 0.665%
67 | COc1cccc(CC(=O)NC(C)c2nc3cccnc3n2C(C)C)c1 (stereo not drawn) | -22.6%
68 | CC(C)(C)c1nc(CN(Cc2ccccc2F)C2CCCCC2)no1 | -2.65%
69 | CC1COCCN1C(=O)COc1cccc(Oc2ccccn2)c1 (stereo not drawn) | -5.15%
70 | CC(C)C(=O)NC1CCCN(C(=O)c2ccc(O)c(Cl)c2)C1 (stereo not drawn) | -6.04%
71 | Cc1cc(CN2CCN(CC3CC3)[C@@H]3CS(=O)(=O)C[C@@H]32)ccc1F | -1.37%
72 | CN1C[C@@H]2COC[C@]2(C(=O)NCc2cccs2)C1 | 9.22%
73 | Cc1ccc(C(C)(O)CNC(=O)CCn2ccnc2C(C)C)o1 (stereo not drawn) | 8.53%
74 | CC(CS(C)(=O)=O)N(C)C(=O)NCCCc1ccc(Cl)cc1 (stereo not drawn) | 1.8%
75 | CCCS(=O)(=O)NC(=O)c1ccc(Br)o1 | -6.11%
76 | COc1cccc(C(=O)N2CCCC2c2ncc3c(n2)CCN(C)C3)c1 (stereo not drawn) | -9.41%
77 | CN1CCCN(C(=O)c2cc(CN(C)CCc3ccccc3)on2)CC1 | -15.3%
78 | CC(=O)N1CCCC(c2cnc(-c3c(C)nn(C)c3C)cn2)C1 (stereo not drawn) | 1.95%
79 | COc1ccc2c(c1)OCC(Cc1ccc(N)nc1C)C2 (stereo not drawn) | 21.8%
80 | CC[C@H]1CN(S(C)(=O)=O)CC[C@H]1CC(=O)NCCOC | 2.55%
81 | COc1ncc(C2(O)CCN(Cc3cccc(F)c3F)CC2)c(OC)n1 | -8.33%
82 | Cc1c(C2CC(=O)Nc3c2cnn3C(C)C)cnn1C (stereo not drawn) | -6.72%
83 | COc1ccc(-c2cc(C3(O)CCN(C)CC3)on2)cc1 | 3.89%
